pIC50: −log10 of the molar value. Activity calls are given as the source filed them. The rule behind the calls is not given here.

We go through 15 compounds from ChEMBL document CHEMBL4813998, “Structural simplification of evodiamine: Discovery of novel tetrahydro-β-carboline derivatives as potent antitumor agents” (Bioorg Med Chem Lett, 2021).

One experiment addresses T1, DNA topoisomerase 1 (Homo sapiens) (UniProt P11387).
T1 sequence (whole entry): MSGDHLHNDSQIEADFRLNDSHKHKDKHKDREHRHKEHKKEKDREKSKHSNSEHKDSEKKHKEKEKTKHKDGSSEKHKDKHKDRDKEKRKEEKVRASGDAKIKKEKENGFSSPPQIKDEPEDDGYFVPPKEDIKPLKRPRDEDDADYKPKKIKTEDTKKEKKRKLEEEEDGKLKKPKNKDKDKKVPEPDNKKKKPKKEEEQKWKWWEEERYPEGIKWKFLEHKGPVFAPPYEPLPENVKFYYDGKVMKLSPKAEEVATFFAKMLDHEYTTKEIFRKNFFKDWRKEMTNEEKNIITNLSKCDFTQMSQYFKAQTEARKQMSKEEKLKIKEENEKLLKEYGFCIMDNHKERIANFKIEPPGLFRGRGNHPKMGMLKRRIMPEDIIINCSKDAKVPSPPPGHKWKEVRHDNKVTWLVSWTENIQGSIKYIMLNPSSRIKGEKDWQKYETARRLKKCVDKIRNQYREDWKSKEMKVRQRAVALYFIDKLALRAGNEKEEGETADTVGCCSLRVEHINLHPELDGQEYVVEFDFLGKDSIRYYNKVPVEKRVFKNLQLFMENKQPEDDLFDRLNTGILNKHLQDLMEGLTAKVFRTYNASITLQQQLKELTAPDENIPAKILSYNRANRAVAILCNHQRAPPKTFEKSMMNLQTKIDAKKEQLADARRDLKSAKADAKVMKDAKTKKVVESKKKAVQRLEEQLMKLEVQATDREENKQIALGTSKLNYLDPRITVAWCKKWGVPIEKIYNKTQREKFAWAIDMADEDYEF
The experiment is described as follows: Inhibition of TOP1 (unknown origin) assessed as decrease in relaxation of supercoiled DNA using supercoiled plasmid DNA at 100 uM relative to camptothecin.
Conditions: not given
In outline:
(§1)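 Top1-mediated relaxation of supercoiled DNA was tested with compounds at 500 μM and 100 μM. Camptothecin served as the positive control.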
Take `COc1ccc2[nH]c3c(c2c1)CCN(C(=O)CCc1ccccc1)C3c1ccccc1` (centres undefined): the inhibition result was “Active”.

For `COc1ccc2[nH]c3c(c2c1)CCN(C(=O)c1ccccc1)C3c1ccc(Cl)c(Cl)c1` (centres undefined), the inhibition entry is “Active”.

With `COc1ccc2[nH]c3c(c2c1)CCN(C(=O)c1ccc(F)cc1)C3c1ccc(Cl)c(Cl)c1` (centres undefined), the inhibition entry is “Active”.

Tested on in another experiment: not listed separately
The experiment in a line: Antiproliferative activity against human MDA-MB-231 cells assessed as growth inhibition by CCK8 assay. Format: functional, cell-based, Epithelial cell. Particulars: Homo sapiens, Epithelial cell.
Turning to `COc1ccc2[nH]c3c(c2c1)CCN(C(=O)c1ccccc1)C3c1ccccc1` (centres undefined), the pIC50 was 5.83.

As for `CC[C@@]1(O)C(=O)OCc2c1cc1n(c2=O)Cc2cc3ccccc3nc2-1` [CAMPTOTHECIN], the pIC50 was 7.12.

As for `COc1cccc(C(=O)N2CCc3c([nH]c4ccc(OC)cc34)C2c2ccc(Cl)c(Cl)c2)c1` (centres undefined), the negative logarithm of the IC50 (pIC50) was 6.17.

With `COc1ccc2[nH]c3c(c2c1)CCN(C(=O)CCc1ccc(F)cc1)C3c1ccccc1` (centres undefined), the pIC50 was 6.47.

As to `COc1ccc2[nH]c3c(c2c1)CCN(C(=O)c1ccccc1)C3c1ccc(F)c(F)c1` (centres undefined), the negative-log IC50 (pIC50) was 4.51.

Turning to `COc1ccc(C(=O)N2CCc3c([nH]c4ccc(OC)cc34)C2c2ccccc2)cc1` (centres undefined), the negative-log IC50 (pIC50) was 5.55.

Regarding `COc1ccc2[nH]c3c(c2c1)CCN(C(=O)c1ccccc1)C3c1ccc(Br)cc1` (centres undefined), the pIC50 is 4.73.

Take `COc1ccc2[nH]c3c(c2c1)CCN(C(=O)CCc1ccccc1F)C3c1ccccc1` (centres undefined): the negative-log IC50 (pIC50) was 6.57.

Consider `COc1ccc(C(=O)N2CCc3c([nH]c4ccc(OC)cc34)C2c2ccc(Cl)c(Cl)c2)cc1` (centres undefined), for which the negative-log IC50 (pIC50) is 5.97.

As for `CC(C)C1c2[nH]c3ccccc3c2CCN1C(=O)c1ccccc1` (centres undefined), the pIC50 is less than 4.00.

As for `COc1ccc2[nH]c3c(c2c1)CCN(C(=O)CCc1ccccc1)C3c1ccccc1` (centres undefined), the negative-log IC50 (pIC50) is 6.24.

`COc1cccc(C(=O)N2CCc3c([nH]c4ccc(OC)cc34)C2c2ccccc2)c1` (centres undefined): the negative-log IC50 (pIC50) is 5.52.

With `COc1ccc2[nH]c3c(c2c1)CCN(C(=O)c1ccc([N+](=O)[O-])cc1)C3c1ccccc1` (centres undefined), the pIC50 is 5.21.

As for `COc1ccc2[nH]c3c(c2c1)CCN(C(=O)c1ccccc1)C3c1ccc(Cl)c(Cl)c1` (centres undefined), the pIC50 was 6.23.

Turning to `COc1ccc2[nH]c3c(c2c1)CCN(C(=O)c1ccc(F)cc1)C3c1ccc(Cl)c(Cl)c1` (centres undefined), the pIC50 was 6.54.

Tested on in a further experiment: not listed separately
The experiment is described as follows: Antiproliferative activity against human HCT116 cells assessed as growth inhibition by CCK8 assay. Format: functional, cell-based, Epithelial cell. Particulars: Homo sapiens, Epithelial cell.
In the case of `COc1ccc2[nH]c3c(c2c1)CCN(C(=O)c1ccccc1)C3c1ccccc1` (centres undefined), the negative logarithm of the IC50 (pIC50) was 5.60.

Take `CC[C@@]1(O)C(=O)OCc2c1cc1n(c2=O)Cc2cc3ccccc3nc2-1` [CAMPTOTHECIN]: the negative logarithm of the IC50 (pIC50) is 8.00.

As for `COc1cccc(C(=O)N2CCc3c([nH]c4ccc(OC)cc34)C2c2ccc(Cl)c(Cl)c2)c1` (centres undefined), the negative-log IC50 (pIC50) was 5.71.

In the case of `COc1ccc2[nH]c3c(c2c1)CCN(C(=O)CCc1ccc(F)cc1)C3c1ccccc1` (centres undefined), the pIC50 is 6.14.

Regarding `COc1ccc2[nH]c3c(c2c1)CCN(C(=O)c1ccccc1)C3c1ccc(F)c(F)c1` (centres undefined), the pIC50 is 5.58.

As for `COc1ccc(C(=O)N2CCc3c([nH]c4ccc(OC)cc34)C2c2ccccc2)cc1` (centres undefined), the pIC50 was 5.21.

Turning to `COc1ccc2[nH]c3c(c2c1)CCN(C(=O)c1ccccc1)C3c1ccc(Br)cc1` (centres undefined), the pIC50 was 5.44.

With `COc1ccc2[nH]c3c(c2c1)CCN(C(=O)CCc1ccccc1F)C3c1ccccc1` (centres undefined), the pIC50 was 5.11.

Regarding `COc1ccc(C(=O)N2CCc3c([nH]c4ccc(OC)cc34)C2c2ccc(Cl)c(Cl)c2)cc1` (centres undefined), the negative logarithm of the IC50 (pIC50) was 5.37.

On to `CC(C)C1c2[nH]c3ccccc3c2CCN1C(=O)c1ccccc1` (centres undefined), for which the pIC50 was less than 4.00.

In the case of `COc1ccc2[nH]c3c(c2c1)CCN(C(=O)CCc1ccccc1)C3c1ccccc1` (centres undefined), the negative-log IC50 (pIC50) is 6.44.

As to `COc1cccc(C(=O)N2CCc3c([nH]c4ccc(OC)cc34)C2c2ccccc2)c1` (centres undefined), the negative logarithm of the IC50 (pIC50) is 5.29.

Regarding `COc1ccc2[nH]c3c(c2c1)CCN(C(=O)c1ccc([N+](=O)[O-])cc1)C3c1ccccc1` (centres undefined), the pIC50 is 4.24.

For the compound `COc1ccc2[nH]c3c(c2c1)CCN(C(=O)c1ccccc1)C3c1ccc(Cl)c(Cl)c1` (centres undefined), the pIC50 is 6.27.

As for `COc1ccc2[nH]c3c(c2c1)CCN(C(=O)c1ccc(F)cc1)C3c1ccc(Cl)c(Cl)c1` (centres undefined), the pIC50 is 6.31.

For the next experiment, the target named is DNA topoisomerase 2-alpha (Homo sapiens) (UniProt P11388). The experiment is described as follows: Inhibition of TOP2 (unknown origin) assessed as fractured DNA fragments using supercoiled plasmid DNA at 250 uM.
Sequence of DNA topoisomerase 2-alpha (Homo sapiens) (P11388 whole entry, the tested form may be a part): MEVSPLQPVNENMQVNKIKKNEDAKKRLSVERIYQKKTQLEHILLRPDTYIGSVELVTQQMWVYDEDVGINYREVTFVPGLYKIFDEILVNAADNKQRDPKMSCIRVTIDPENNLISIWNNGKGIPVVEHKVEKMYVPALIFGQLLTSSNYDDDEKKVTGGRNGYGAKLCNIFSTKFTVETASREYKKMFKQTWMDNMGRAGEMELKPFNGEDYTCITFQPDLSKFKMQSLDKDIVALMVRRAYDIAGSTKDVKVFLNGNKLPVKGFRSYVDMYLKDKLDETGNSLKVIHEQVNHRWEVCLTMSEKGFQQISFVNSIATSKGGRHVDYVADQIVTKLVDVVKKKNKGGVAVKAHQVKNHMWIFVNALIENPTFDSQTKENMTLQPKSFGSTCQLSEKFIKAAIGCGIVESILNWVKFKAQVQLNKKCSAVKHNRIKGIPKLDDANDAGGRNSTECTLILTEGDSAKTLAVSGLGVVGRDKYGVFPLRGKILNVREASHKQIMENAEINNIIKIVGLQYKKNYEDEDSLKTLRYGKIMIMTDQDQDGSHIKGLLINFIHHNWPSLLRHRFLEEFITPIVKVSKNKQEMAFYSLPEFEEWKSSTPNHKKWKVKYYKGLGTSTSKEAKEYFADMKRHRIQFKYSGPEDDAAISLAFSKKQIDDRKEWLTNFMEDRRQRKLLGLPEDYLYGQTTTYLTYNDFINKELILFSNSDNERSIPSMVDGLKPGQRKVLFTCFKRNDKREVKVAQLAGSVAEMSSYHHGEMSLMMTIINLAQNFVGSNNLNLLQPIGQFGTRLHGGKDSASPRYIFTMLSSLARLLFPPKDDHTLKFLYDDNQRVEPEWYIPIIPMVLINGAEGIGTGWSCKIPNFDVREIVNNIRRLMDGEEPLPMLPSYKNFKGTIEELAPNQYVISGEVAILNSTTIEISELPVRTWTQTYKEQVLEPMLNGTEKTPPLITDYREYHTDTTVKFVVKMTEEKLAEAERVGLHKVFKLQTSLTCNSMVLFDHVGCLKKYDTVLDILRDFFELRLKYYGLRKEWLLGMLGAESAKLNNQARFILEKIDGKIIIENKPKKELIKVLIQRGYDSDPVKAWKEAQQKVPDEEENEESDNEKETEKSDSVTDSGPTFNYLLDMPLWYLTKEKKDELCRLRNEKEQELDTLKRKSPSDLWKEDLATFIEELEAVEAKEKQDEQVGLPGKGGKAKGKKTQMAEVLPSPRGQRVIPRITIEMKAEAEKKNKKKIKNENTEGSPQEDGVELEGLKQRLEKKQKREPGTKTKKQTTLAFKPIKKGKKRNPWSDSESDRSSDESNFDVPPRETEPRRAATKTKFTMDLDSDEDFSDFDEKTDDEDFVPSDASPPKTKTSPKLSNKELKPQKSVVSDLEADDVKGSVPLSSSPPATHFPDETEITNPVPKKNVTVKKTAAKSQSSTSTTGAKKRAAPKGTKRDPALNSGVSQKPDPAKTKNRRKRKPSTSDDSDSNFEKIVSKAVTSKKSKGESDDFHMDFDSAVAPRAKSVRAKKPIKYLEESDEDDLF
Conditions: not given
In outline: (§2)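 Purified Top2 was incubated with DNA and compounds at 250 μM and 100 μM. The read-out was the appearance of fractured DNA fragments, with etoposide as the positive control.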
`COc1ccc2[nH]c3c(c2c1)CCN(C(=O)CCc1ccc(F)cc1)C3c1ccccc1` (centres undefined): the inhibition entry was “Active”.

In the case of `COc1ccc2[nH]c3c(c2c1)CCN(C(=O)CCc1ccccc1)C3c1ccccc1` (centres undefined), the inhibition entry is “Active”.

Turning to `COc1ccc2[nH]c3c(c2c1)CCN(C(=O)c1ccccc1)C3c1ccc(Cl)c(Cl)c1` (centres undefined), the inhibition entry was “Active”.

Take `COc1ccc2[nH]c3c(c2c1)CCN(C(=O)c1ccc(F)cc1)C3c1ccc(Cl)c(Cl)c1` (centres undefined): the inhibition result was “Active”.

Tested on in a further experiment: not listed separately
The experiment is described as follows: Antiproliferative activity against human A549 cells assessed as growth inhibition by CCK8 assay. Particulars: Homo sapiens, Epithelial cell. Format: functional, cell-based, Epithelial cell.
As for `COc1ccc2[nH]c3c(c2c1)CCN(C(=O)c1ccccc1)C3c1ccccc1` (centres undefined), the pIC50 was 5.28.

As to `CC[C@@]1(O)C(=O)OCc2c1cc1n(c2=O)Cc2cc3ccccc3nc2-1` [CAMPTOTHECIN], the pIC50 is 7.35.

Turning to `COc1cccc(C(=O)N2CCc3c([nH]c4ccc(OC)cc34)C2c2ccc(Cl)c(Cl)c2)c1` (centres undefined), the negative logarithm of the IC50 (pIC50) was 4.87.

As for `COc1ccc2[nH]c3c(c2c1)CCN(C(=O)CCc1ccc(F)cc1)C3c1ccccc1` (centres undefined), the pIC50 is 5.42.

Turning to `COc1ccc2[nH]c3c(c2c1)CCN(C(=O)c1ccccc1)C3c1ccc(F)c(F)c1` (centres undefined), the negative logarithm of the IC50 (pIC50) was 4.52.

Turning to `COc1ccc(C(=O)N2CCc3c([nH]c4ccc(OC)cc34)C2c2ccccc2)cc1` (centres undefined), the pIC50 was 4.93.

Regarding `COc1ccc2[nH]c3c(c2c1)CCN(C(=O)c1ccccc1)C3c1ccc(Br)cc1` (centres undefined), the negative logarithm of the IC50 (pIC50) is 5.68.

In the case of `COc1ccc2[nH]c3c(c2c1)CCN(C(=O)CCc1ccccc1F)C3c1ccccc1` (centres undefined), the pIC50 is 5.61.

Take `COc1ccc(C(=O)N2CCc3c([nH]c4ccc(OC)cc34)C2c2ccc(Cl)c(Cl)c2)cc1` (centres undefined): the negative logarithm of the IC50 (pIC50) was 4.35.

Take `CC(C)C1c2[nH]c3ccccc3c2CCN1C(=O)c1ccccc1` (centres undefined): the negative logarithm of the IC50 (pIC50) is less than 4.00.

As for `COc1ccc2[nH]c3c(c2c1)CCN(C(=O)CCc1ccccc1)C3c1ccccc1` (centres undefined), the negative logarithm of the IC50 (pIC50) was 5.10.

In the case of `COc1cccc(C(=O)N2CCc3c([nH]c4ccc(OC)cc34)C2c2ccccc2)c1` (centres undefined), the pIC50 is 4.92.

On to `COc1ccc2[nH]c3c(c2c1)CCN(C(=O)c1ccc([N+](=O)[O-])cc1)C3c1ccccc1` (centres undefined), for which the pIC50 is 4.59.

`COc1ccc2[nH]c3c(c2c1)CCN(C(=O)c1ccccc1)C3c1ccc(Cl)c(Cl)c1` (centres undefined): the negative-log IC50 (pIC50) is 5.78.

In the case of `COc1ccc2[nH]c3c(c2c1)CCN(C(=O)c1ccc(F)cc1)C3c1ccc(Cl)c(Cl)c1` (centres undefined), the negative logarithm of the IC50 (pIC50) is 4.85.

A further experiment has as its target DNA topoisomerase 2-alpha (Homo sapiens) (UniProt P11388). The experiment in a line: Inhibition of TOP2 (unknown origin) assessed as fractured DNA fragments using supercoiled plasmid DNA at 100 uM relative to etoposide.
Conditions: not given
In outline: as §2
Take `COc1ccc2[nH]c3c(c2c1)CCN(C(=O)CCc1ccc(F)cc1)C3c1ccccc1` (centres undefined): the inhibition entry was “Active”.

Take `COc1ccc2[nH]c3c(c2c1)CCN(C(=O)CCc1ccccc1)C3c1ccccc1` (centres undefined): the inhibition result was “Active”.

Regarding `COc1ccc2[nH]c3c(c2c1)CCN(C(=O)c1ccccc1)C3c1ccc(Cl)c(Cl)c1` (centres undefined), the inhibition result is “Active”.

On to `COc1ccc2[nH]c3c(c2c1)CCN(C(=O)c1ccc(F)cc1)C3c1ccc(Cl)c(Cl)c1` (centres undefined), for which the inhibition entry is “Active”.

For the next experiment the target is unchanged. The experiment is described as follows: Inhibition of TOP2 (unknown origin) assessed as fractured DNA fragments using supercoiled plasmid DNA at 50 uM relative to etoposide.
Conditions: not given
On to `COc1ccc2[nH]c3c(c2c1)CCN(C(=O)CCc1ccc(F)cc1)C3c1ccccc1` (centres undefined), for which the inhibition entry was “Active”.

`COc1ccc2[nH]c3c(c2c1)CCN(C(=O)CCc1ccccc1)C3c1ccccc1` (centres undefined): the inhibition result is “Active”.

`COc1ccc2[nH]c3c(c2c1)CCN(C(=O)c1ccccc1)C3c1ccc(Cl)c(Cl)c1` (centres undefined): the inhibition entry was “Active”.

As for `COc1ccc2[nH]c3c(c2c1)CCN(C(=O)c1ccc(F)cc1)C3c1ccc(Cl)c(Cl)c1` (centres undefined), the inhibition result was “Active”.

The target of another experiment is T1, DNA topoisomerase 1 (Homo sapiens). The experiment in a line: Inhibition of TOP1 (unknown origin) assessed as decrease in relaxation of supercoiled DNA using supercoiled plasmid DNA at 500 uM relative to camptothecin.
Conditions: not given
The gist of the method:
as §1
For `COc1ccc2[nH]c3c(c2c1)CCN(C(=O)CCc1ccc(F)cc1)C3c1ccccc1` (centres undefined), the inhibition result is “Active”.

Take `COc1ccc2[nH]c3c(c2c1)CCN(C(=O)CCc1ccccc1)C3c1ccccc1` (centres undefined): the inhibition entry is “Active”.

Take `COc1ccc2[nH]c3c(c2c1)CCN(C(=O)c1ccccc1)C3c1ccc(Cl)c(Cl)c1` (centres undefined): the inhibition entry was “Active”.

In the case of `COc1ccc2[nH]c3c(c2c1)CCN(C(=O)c1ccc(F)cc1)C3c1ccc(Cl)c(Cl)c1` (centres undefined), the inhibition entry was “Active”.
